A selection: hits, their analogues and other compounds. The true share with any hit is near 1.9%.
proCasp3 act – activators of human procaspase-3 D3A mutant, primary screen, biochemical, absorbance, PC-3 D3A mutant, single concentration | Caspase-3 (Homo sapiens), P42574 | recombinant procaspase-3 D3A, Ac-DEVD-pNA absorbance 405 nm | activation, % at 8.5 µM | 330,000 compounds, 0.11% hits;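 active = activation above the mean of all tested compounds plus 3 SD, cut at about 21% in these data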;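 note: 0% = DMSO alone and 100% = DMSO wells spiked with extra 5 µM PC-3 D3A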
Target sequence (P42574 whole entry D9A/D28A/D175A): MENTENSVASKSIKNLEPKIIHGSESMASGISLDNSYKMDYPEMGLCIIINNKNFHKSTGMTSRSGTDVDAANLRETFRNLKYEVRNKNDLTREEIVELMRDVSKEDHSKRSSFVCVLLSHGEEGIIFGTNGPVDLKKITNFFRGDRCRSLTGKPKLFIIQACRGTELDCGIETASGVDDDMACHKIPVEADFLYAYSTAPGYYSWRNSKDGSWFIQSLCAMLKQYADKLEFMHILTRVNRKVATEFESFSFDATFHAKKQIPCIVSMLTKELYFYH
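System: Procaspase-3 D3A mutant. Medium: Zinc-free 300 mM NaCl, 50 mM HEPES, 0.01% Triton X-100. Schedule: 1 h preincubation plus 2 h reaction at 25 °C. Measured by: 405 nm absorbance of p-nitroaniline, reads at 0 and 120 min. Read-out: percent activation relative to control range.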
IDE act – human IDE activators in live cells, primary screen, fluorescence polarization, HEK cells, FAbeta-B substrate. Insulin-degrading enzyme (Homo sapiens), P14735. FAbeta-B cleavage; 0% vehicle, 100% cell-free pure enzyme wells. activation, % at 5.96 µM. 340,000 compounds, 0.073% hits;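 active = activation above the mean of all tested compounds plus 3 SD, set per screening campaign, cut at about 17% in these data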
IDE cell inh – human IDE inhibitors in live cells, primary screen, fluorescence polarization, HEK cells, FAbetaB substrate. AID 434962, 2010. Insulin-degrading enzyme (Homo sapiens), P14735. 320,000 compounds, 0.41% hits. inhibition, % at 5.59 µM. FAbetaB cleavage;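 active = percent inhibition above the average of all tested compounds plus 3 SD, set per screening campaign, cut at about 16% in these data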;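 note: IDE supplied by intact live HEK cells; FP after avidin binding of uncleaved biotin substrate so inhibition keeps polarization high; 0% = DMSO wells and 100% = 60 µM reference IDE inhibitor Ii1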
PHOSPHO1 block – PubChem AID 1565; Phosphoethanolamine/phosphocholine phosphatase (Homo sapiens), Q8TCT1; recombinant PHOSPHO1, absorbance phosphatase assay; inhibition, % at 13.3 µM; 290,000 compounds, 1.1% hits; in the data active = inhibition above about 60%
Target sequence (Q8TCT1 whole entry, looked up): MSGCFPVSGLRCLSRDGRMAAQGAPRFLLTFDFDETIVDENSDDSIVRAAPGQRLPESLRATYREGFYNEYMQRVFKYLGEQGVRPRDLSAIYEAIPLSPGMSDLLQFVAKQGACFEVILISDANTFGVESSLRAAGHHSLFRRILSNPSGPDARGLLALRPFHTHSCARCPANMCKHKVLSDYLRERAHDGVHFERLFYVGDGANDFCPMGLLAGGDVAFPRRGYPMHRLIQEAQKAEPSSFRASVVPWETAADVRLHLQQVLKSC
proCasp7 act – procaspase-7 activators, primary screen, counter-screen for procaspase-3 activator project, biochemical, absorbance, HTS, human. Caspase-7 (Homo sapiens), P55210. recombinant procaspase-7, Ac-DEVD-pNA absorbance 405 nm; D23A/D198A/D206A triple mutant, cannot self-cleave; scale: DMSO 0, 5 µM enzyme 100. activation, % at 8.5 µM. 330,000 compounds, 0.093% hits;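 active = percent activation above the screen-wide mean plus 3 SD, cut at about 25% in these data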
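Assay system: Uncleavable procaspase-7 mutant enzyme / Input: 2 µM procaspase-7 mutant as dispensed / Dosing: single nominal 8.5 µM compound dose, 0.8% DMSO final / Timing: 1 h enzyme–compound preincubation and 2 h substrate reaction, both 25 °C / Detection: p-Nitroaniline absorbance at 405 nm, read at 0 and 120 min / Replication: singlicate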
UBC13 inh – UBC13 polyubiquitin chain formation inhibitors, primary screen, biochemical, TR-FRET, uHTS; inhibition, % at 20 µM; Ubiquitin-conjugating enzyme E2 N (Homo sapiens), P61088; 330,000 compounds, 0.47% hits; in the data active = inhibition above about 45%, passing the limit was not always enough
PC3 dual counter – procaspase-3 activators, counter-screen for dual procaspase-3/7 activator project, biochemical, absorbance, PC-3 D3A mutant, human; shares compounds with proCasp7 act; recombinant PC-3 D3A, Ac-DEVD-pNA absorbance 405 nm; aspartates 9, 28, 175 changed to alanine; 100% = enzyme control; activation, % at 8.5 µM; 290 tested, under 10 active; AID 493114, 2011;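 active = mean percent activation across triplicates above a set limit taken from the earlier primary procaspase-3 screen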;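 note: 0% = DMSO wells and 100% = DMSO wells with 5 µM added PC-3 D3A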
PC7 dual conf – activation of procaspase-7 enzyme – biochemical, absorbance, human, dual procaspase-3/-7 activator project, confirmation; recombinant procaspase-7, Ac-DEVD-pNA absorbance 405 nm; D23A/D198A/D206A mutant that cannot self-cleave; activation, % at 8.5 µM; 290 tested, under 10 active; shares compounds with proCasp7 act;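 active = mean activation above a set limit carried over from the earlier primary screen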;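 note: 0% = DMSO only and 100% = DMSO with added 5 µM PC-7 enzyme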
Casp3 UBC13 ctr – CASP3 inhibitor validation, counterassay for project on UBE2N polyubiquitination blockers, biochemical, one dose | shares compounds with UBC13 inh | Recombinant caspase-3, Caspase-Glo 3/7 luminescence, 60 min | inhibition, % at 20 µM | 1,400 compounds, 4% hits | AID 488856, 2010;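 active = mean inhibition across replicates above about 26%, limit read from the data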;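 note: plate controls were DMSO with caspase-3 for no effect and DMSO wells lacking enzyme for full effect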
UBC13 confirm – UBC13 polyubiquitination inhibitors, single-point retest, confirmation, biochemical, TR-FRET, single concentration; shares compounds with UBC13 inh; inhibition, % at 10 µM; 1,400 compounds, 68% hits; in the data active = inhibition above about 45%
* hit, by the source's call; u = inconclusive; x = no result given.

SMILES	proCasp3 act	IDE act	IDE cell inh	PHOSPHO1 block	proCasp7 act	UBC13 inh	PC3 dual counter	PC7 dual conf	Casp3 UBC13 ctr	UBC13 confirm
CC(C)Cn1c(SCC(=O)N(C)c2c(N)n(Cc3ccccc3)c(=O)[nH]c2=O)nc2ccccc21	12	-2	-3	x	6	2	x	x	x	x
COC(=O)CCCCC1SCC2NC(=O)NC21 (stereo unspecified)	0	-6	2	30	4	-1	x	x	x	x
COc1ccc2c(c1OC)C(=O)OC2CC(=O)c1ccc(N(C)C)cc1 (stereo unspecified)	44*	-3	4	11	41*	-4	41*	30*	x	x
CCOP(=O)(OCC)c1nc(-c2cccc3ccccc23)oc1NCCc1ccc(OC)cc1	22*	5	-2	-4	30*	u	-28	-36	x	x
C=CCOc1ccc(C2C(C#N)=C(N)N(Nc3ccccc3)C3=C2C(=O)CC(C)(C)C3)cc1OC (stereo unspecified)	19	-1	3	-1	35*	0	-4	-6	x	x
CN(C)CCCn1c(SCC(=O)Nc2nc(-c3cccc(Br)c3)cs2)nc2ccccc2c1=O	-1	6	3	30	9	116*	x	x	2	134*
O=C(CCC1CCCN(C(=O)c2ccc3cc[nH]c3c2)C1)N1CCN(c2ccccn2)CC1 (stereo unspecified)	3	-2	0	50	2	2	x	x	x	x
COc1ccc(CNc2ncnc3sccc23)cc1	0	-1	-3	6	2	5	x	x	x	x
O=C(Nc1cccnc1)c1sc(Nc2ccccc2)nc1-c1ccccc1	10	-4	5	-16	29*	48*	6	1	-2	11
O=C(NCCCn1ccnc1)C1CCN(S(=O)(=O)c2cc([N+](=O)[O-])ccc2Cl)CC1	4	3	-1	x	1	82*	x	x	-1	64*
CN(CCNC(=O)CCCOc1cc(=O)n(C)c2ccccc12)Cc1ccccc1	-10	2	2	2	-3	51*	x	x	4	68*
COc1ccc(-c2c(-c3ccc(C#N)cc3)oc(=O)c3cc(OC)c(OC)cc23)cc1	15	-3	1	x	26*	45*	-4	-6	0	24
Cc1ccc2c(c1)c(N=NC(N)=S)c(O)n2Cc1ccccc1	2	3	1	6	0	79*	x	x	0	46*
Cc1ccc(C(=O)COc2nc(C)cc(C)c2C#N)cc1	4	-2	0	-10	-10	-3	x	x	x	x
COc1cc2sc(-c3ccccc3OC)c(-c3ccc(OCCN4CCCCC4)cc3)c2cc1OC	3	4	-3	x	2	76*	x	x	-1	74*
N=C(N)c1ccc(Cl)cc1	10	6	-2	22	-5	-9	x	x	x	x
Cc1ccc(-c2cc(-c3ccc(F)cc3)nc(N)c2C#N)o1	42*	0	-6	-3	50*	-10	-29	-34	x	x
Cc1cc(-c2n[nH]c(=S)n2-c2ccccc2)nn1C	1	-4	8	-15	7	8	x	x	x	x
O=C(COC(=O)CC1CCCC1)Nc1ccccc1[N+](=O)[O-]	1	1	2	x	0	14	x	x	x	x
Cc1sc2nc(N3CCOCC3)[nH]c(=O)c2c1-c1ccccc1	2	4	-1	6	-3	0	x	x	x	x
COc1ccc(NC(C)=O)cc1CNC(=O)CN1CCOCC1	5	3	-1	14	4	9	x	x	x	x
NC(=O)c1nsc(C(=O)N(c2ccccc2F)C(C(=O)NCc2ccc(F)cc2)c2ccc(O)cc2)c1N (stereo unspecified)	-26	-5	-1	43	28*	47*	-28	-35	2	49*
COc1c2ccccc2c(OC)c2ccccc12	81*	4	-1	1	63*	17	-30	-34	x	x
CSc1nc(N2CCOCC2)c2c(c1C#N)CCCCC2	9	-2	-1	3	2	53*	x	x	1	u
COc1cc(OC)cc(C(=O)NCC(=O)N2CC=C(c3ccccc3)CC2)c1	x	-3	x	x	x	0	x	x	x	x
Cc1cccc(Cc2nnc(CCC(=O)N(C)Cc3ccncc3C)o2)c1	-2	-2	1	52	7	-10	x	x	x	x
COc1cccc(CNS(=O)(=O)c2ccc3c(c2)N(C)CCO3)c1	-7	5	1	-10	0	-1	x	x	x	x
COc1ccc(C2=Nn3c(nnc3-c3ccccc3F)SC2)cc1OC1CCCC1	4	5	4	x	0	55*	x	x	7	40
Cc1ccc2nc3c(cc2c1)c(NC(=O)c1ccco1)nn3CC(C)C	52*	5	-2	0	64*	10	-29	-34	x	x
CCOc1ccc(Cl)cc1/C=N/NC(N)=O	-1	1	-1	50	3	50*	x	x	-2	53*

Screens from PubChem BioAssay.
